Compound activity from PubChem BioAssay.
PAFAH1B2 FP inh = blocks human PAF acetylhydrolase 1b catalytic subunit 2 | recombinant PAFAH1B2, FP-rhodamine activity probe, fluorescence polarization | P68402 | 1.2% of 340,000 active | inhibition, % at 3.39 µM;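 active = inhibition above the mean of all tested compounds plus 3 SD, cut at about 24% in these data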;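 also: 0% = enzyme with DMSO and 100% = wells lacking PAFAH1B2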
pPAFAH inh = pPAFAH (human) enzyme inhibition; Q13093; recombinant pPAFAH, FP-rhodamine probe fluorescence polarization; inhibition, % at 3.39 µM; 1.5% of 330,000 active;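 active = inhibition above the mean inhibition across the screen plus 3 SD, cut at about 25% in these data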;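 also: inhibitors block binding of the rhodamine activity-based probe so polarization drops; 0% = enzyme with DMSO and 100% = wells lacking pPAFAH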
Target sequence (Q13093 whole entry, looked up): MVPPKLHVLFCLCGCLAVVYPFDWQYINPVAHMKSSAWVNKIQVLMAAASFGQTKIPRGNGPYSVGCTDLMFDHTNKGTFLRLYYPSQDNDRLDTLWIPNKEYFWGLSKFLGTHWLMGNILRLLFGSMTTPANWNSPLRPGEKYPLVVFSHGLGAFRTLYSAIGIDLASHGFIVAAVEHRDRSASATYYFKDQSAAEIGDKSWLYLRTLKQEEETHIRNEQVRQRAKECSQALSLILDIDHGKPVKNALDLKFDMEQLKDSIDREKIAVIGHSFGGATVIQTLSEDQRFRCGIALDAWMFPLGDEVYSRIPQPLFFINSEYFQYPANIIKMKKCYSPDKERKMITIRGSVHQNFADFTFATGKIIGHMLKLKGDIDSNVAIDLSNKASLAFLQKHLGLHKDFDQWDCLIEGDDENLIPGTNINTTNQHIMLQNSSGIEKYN
PAFAH1B3 FP inh = inhibitors of human PAFAH1B3; inhibition, % at 3.39 µM; Q15102; AID 492972; 0.28% of 340,000 active; recombinant PAFAH1B3, FP-rhodamine probe, fluorescence polarization;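 active = inhibition above the screen-wide average of all tested compounds plus 3 SD, cut at about 25% in these data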;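 also: 0% = enzyme with DMSO only and 100% = wells lacking PAFAH1B3 protein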
Apaf1 inhib = blocks human Apaf-1 apoptosome activity | reconstituted apoptosome caspase-3 activity, DEVD-Rh110 fluorescence | inhibition, % at 20 µM | 0.71% of 330,000 active; active = inhibition of at least 40% at 20 µM;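 also: plate controls were DMSO wells for no effect and DEVD-CHO caspase inhibitor wells for full effect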
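detection = Rh110 fluorescence intensity | test system = biochemical Apaf-1 apoptosome reconstitution | also added = cytochrome c and DEVD-Rh110 substrate | schedule = 30 min plus 50 min, RT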
PREPL inhibitor = inhibits the human prolyl oligopeptidase-like enzyme | recombinant PREPL, fluorescence polarization activity-based probe | inhibition, % at 5.96 µM | Q4J6C6 | 0.68% of 320,000 active; in the data active = inhibition above about 43%;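 also: 0% = enzyme with DMSO and 100% = wells lacking enzyme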
PAFAH2 FP inh = PAFAH2 (human) inhibition; Q99487; recombinant PAFAH2, FP-rhodamine activity probe, fluorescence polarization; inhibition, % at 3.39 µM; 0.99% of 340,000 active;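 active = inhibition above the mean over all tested compounds plus 3 SD, cut at about 30% in these data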;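 also: inhibitors block probe labeling of enzyme so polarization drops; 0% = enzyme with DMSO and 100% = wells lacking PAFAH2 protein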
Apaf-1 inh conf2 = confirmation of Apaf-1 inhibitors; shares compounds with Apaf1 inhib; reconstituted apoptosome, caspase-3 DEVD-Rh110 fluorescence; inhibition, % at 20 µM; 25% of 1,800 active; AID 504614;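 active = mean inhibition of at least 40% at 20 µM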;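 also: plate controls were DMSO wells for no effect and DEVD-CHO caspase inhibitor control wells for full effect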
Rh110 interf inh = Rh110 signal interference in Apaf-1 inhibitor counter-screen. shares compounds with Apaf1 inhib. 1,800 tested, under 10 active. activation (fluorescence interference), % at 20 µM. AID 504615. Rh110 fluorescence interference, quenched caspase reaction;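 active = signal rise of 40% or more at 20 µM, treated as a fluorescence artifact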
Fluor interf inh = shows fluorescence interference in the Apaf-1 inhibitor assay format; fluorescence interference counterscreen, Apaf-1 assay format; AID 588538; IC50, µM; shares compounds with Apaf1 inhib; 460 tested, under 10 active; call rule not given here
* hit, by the source's call; . = no result shown; ! = a repeat was not active. Shown are actives, neighbours in structure and some others; about 3.5% of the full set was active somewhere.

SMILES	PAFAH1B2 FP inh	pPAFAH inh	PAFAH1B3 FP inh	Apaf1 inhib	PREPL inhibitor	PAFAH2 FP inh	Apaf-1 inh conf2	Rh110 interf inh	others
COc1ccc(COC(=O)C2CC(=O)N(Cc3ccc(C)cc3)C2)cc1 (centres undefined)	1	6	-1	8	3	-3	.	.
COc1ccc(N(C)C(=O)c2cc3c(s2)-c2ccc(Cl)cc2S(=O)(=O)C3)c(OC)c1	-3	-3	3	15	8	3	.	.
COc1ccc(C(CNC(=O)C2CC(=O)N(Cc3ccccc3)C2)N2CCCC2)cc1 (centres undefined)	3	-1	5	61*	-3	-2	37	1
CC(C)(C)c1ccc(C(=O)/C=C2\NC(=O)CS2)cc1	7	10	-2	2	-2	12	.	.
Cc1[nH]n(-c2ccccc2)c(=O)c1CCO	2	2	3	6	-1	-2	.	.
N#C/C(=C/c1cn(-c2ccccc2)nc1-c1cccc(OCc2ccc(F)cc2)c1)C(=O)NCCCn1ccnc1	-6	-5	-7	44*	2	-9	26	9
CCC(CO)Oc1cc(NCc2ccncc2)c2ncn(C(C)C)c2c1 (centres undefined)	-4	5	-1	41*	3	-5	17	-393
CCCCC[n+]1ccn(C2=C([O-])c3ccccc3C(=O)/C2=N\S(=O)(=O)c2ccc(Cl)cc2)c1	4	3	7	70*	15	6	54*	9	Fluor interf inh=>100
CCC/C=C(\CCC)C(NC(=O)c1ccc(C(F)(F)F)cc1)c1ccccc1 (centres undefined)	.	-7	.	8	-11	.	.	.
COc1cc(C2C(C#N)=C(N)Oc3n[nH]c(C)c32)cc2c1OCO2 (centres undefined)	2	-2	-5	6	-4	1	.	.
CCc1ccc(NC(=S)N(CCN(C)C)C(C)c2ccncc2)cc1 (centres undefined)	2	-7	5	1	7	3	.	.
COCCn1c(SCC(=O)NNC(=O)c2cc(Cl)ccc2OC)nnc1-c1ccncc1	2	5	19	49*	17	1	36	11
COC(=O)c1ccc(CNC(=O)COC(=O)/C=C/c2ccc(OC)c(OC)c2)cc1	0	3	3	-9	5	9	.	.
CC(C)N(C(=O)COC(=O)c1cccc(C(=O)OCC(=O)N(C(C)C)C(C)C)n1)C(C)C	.	-2	.	11	14	.	.	.
CC(=O)Nc1ccc2c(c1)N(C(=O)CN(C)C)c1ccccc1CC2	2	1	6	43*	19	2	22	6
CCOC(=O)c1cnc2c(-c3cccc(Br)c3)cnn2c1C	-5	-1	9	8	4	10	.	.
Nc1ccc(N2CCOCC2)c2nonc12	11	1	24	84*	10	7	33	-6
COCCCC/C(=N\OCCN)c1ccc(C(F)(F)F)cc1	8	3	6	99*!	-7	2	3	-3
Nc1c(C(=O)NCC2CCCO2)c2nc3ccccc3nc2n1-c1ccccc1 (centres undefined)	-4	7	-1	60*	4	2	27	9
CCN(CC)CCOc1ccc(/C(=C(/Cl)c2ccccc2)c2ccccc2)cc1	0	1	5	65*	8	-11	22	8
Cc1ccc2nc(-c3sc4nc(C)ccc4c3N)[nH]c2c1	11	20	19	2	19	7	.	.
Cc1ccc(-n2c(SCC(=O)Nc3cc(C)on3)nc3c([nH]c4ccccc43)c2=O)cc1	0	-3	-4	54*	-8	-2	14	-5
COc1ccc2cc(C(=O)C3CCCN(C(=O)Cc4c(C)noc4C)C3)ccc2c1 (centres undefined)	1	3	3	9	16	3	.	.
COc1cccc(-c2csc(N3CCN(C(=O)Nc4ccc(F)cc4)CC3)n2)c1	5	7	-2	19	24	5	.	.
CCOC(=O)[C@H]1[C@H]2COc3ccc(Cl)cc3[C@@H]2N2C(=O)c3ccc(Cl)cc3NC(=O)[C@@]12C	-9	7	-6	8	-5	-4	.	.
CCC/C(=C1/c2ccccc2C(=O)N1c1ccccc1)c1cnc(OC)nc1	-5	2	8	41*	14	-2	24	2
CN(CC(=O)Nc1ccc(F)cc1)C(=O)C1CC(=O)N(Cc2ccccc2)C1 (centres undefined)	7	2	4	44*	2	3	26	3
